According to PMC7869845 (ACS catalysis, 2020):

Key:
[1] = system: TamI S397A, T398A, V185A, P43A/V44A variants; assay type: biochemical, Streptomyces sp. 307-9; settings: end-point assay, TirC to TirE conversion
[2] = system: TamI F92A; experiment: End-point assay, TamI F92A; assay type: biochemical, Streptomyces sp. 307-9
Procedure, shortened: (§1)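 Site-directed mutants expressed in E. coli BL21(DE3). Reactions in phosphate buffer (50 mM NaH2PO4, pH 7.4, EDTA, dithioerythritol, 10% glycerol) held 500 μM tirandamycin substrate, 2 μM TamI, spinach ferredoxin, 2 μM ferredoxin-NADP+ reductase, and G6P/G6PDH NADPH regeneration. Incubated 3 h at 30 °C, extracted with CHCl3, then C18 reverse-phase HPLC with UV at 354 nm. Run in triplicate.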

[3] = system: TamI L399A/I400A; experiment: End-point assay, TamI L399A/I400A; assay type: biochemical, Streptomyces sp. 307-9
Procedure, shortened: as §1

[4] = system: TamI F92A; experiment: Spectrophotometric substrate binding assay, TamI F92A; set-up: species or system Streptomyces sp. 307-9
Procedure, shortened: (§2)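 Active P450 was quantified by CO-difference spectra (ε450-490 = 91 mM−1cm−1). Enzyme at 1 μM final in storage buffer was titrated aerobically at room temperature with tirandamycin C from DMSO stocks until saturated. Difference spectra were recorded at 365–429 nm, and peak-minus-trough ΔA was plotted against concentration. Kd came from quadratic tight-binding or hyperbolic fits, averaged over triplicate titrations.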

[5] = system: TamI L399A/I400A; experiment: Spectrophotometric substrate binding assay, TamI L399A/I400A; set-up: species or system Streptomyces sp. 307-9
Procedure, shortened: as §2

[6] = system: TamI L101V/H102S; experiment: End-point assay, TamI L101V/H102S; assay type: biochemical, Streptomyces sp. 307-9; settings: no change in product profile
Procedure, shortened: as §1

[7] = system: TamI double mutant (alanine substitutions at Leu295 and Thr299); experiment: End-point assay, TamI Leu295/Thr299 alanine double mutant; assay type: biochemical, Streptomyces sp. 307-9
Procedure, shortened: as §1

[8] = system: TamI-RhFRED fusion protein; settings: first oxidation of 1, second oxidation of 3, final oxidation of 4; cited from earlier work

SMILES | product profile or abundance compared to wild type TamI [1] | catalytic activity [2] | catalytic activity [3] | spectral shift on substrate addition [4] | spectral shift on substrate addition [5] | TirC to TirE conversion [6] | ability to convert substrate to 2 [7] | kcat [8]
CC1=CC[C@H]2O[C@]1(C)O[C@H]([C@H](C)/C=C(C)/C=C/C(O)=C1/C(=O)CNC1=O)[C@H]2C [compound 1, tirandamycin C] | no evident changes in product profile or abundance | complete loss of catalytic activity | significantly reduced activity | no shift | no shift | significant decrease | wild type activity | 0.675 s⁻¹
CC1=CC(=O)[C@H]2O[C@]1(C)O[C@H]([C@H](C)/C=C(C)/C=C/C(O)=C1/C(=O)CNC1=O)[C@H]2C [compound 3, tirandamycin D] | – | – | – | – | – | – | – | 1.4 s⁻¹
CC(/C=C/C(O)=C1/C(=O)CNC1=O)=C\[C@@H](C)[C@H]1O[C@@]2(C)O[C@H](C(=O)[C@H]3O[C@]32C)[C@@H]1C [compound 4, tirandamycin A] | – | – | – | – | – | – | – | 0.00183 s⁻¹
